Source: ChEMBL document CHEMBL4342410, “Design and Discovery of N-(3-(2-(2-Hydroxyethoxy)-6-morpholinopyridin-4-yl)-4-methylphenyl)-2-(trifluoromethyl)isonicotinamide, a Selective, Efficacious, and Well-Tolerated RAF Inhibitor Targeting RAS Mutant Cancers: The Path to the Clinic” (J Med Chem, 2020)

What was measured:
[1] = Cmax in mouse at 4 mg/kg, po; format: ADME, organism-based; set-up: dose 4 mg/kg, route oral; settings: in vivo
[2] = Clearance in rat at 2 mg/kg, iv or 4 mg/kg, po; format: ADME, organism-based; settings: in vivo
[3] = tested on: RAF proto-oncogene serine/threonine-protein kinase (Homo sapiens), P04049 [Y340E,Y341E]; assay: Binding affinity to CRAF Y340E/Y341E mutant (unknown origin) assessed as dissociation half life by rapid dilution method
In short: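 Full-length CRAF carrying activating Y340E/Y341E was used in a kinase activity assay. Dissociation was measured by the rapid dilution method, and recovery of enzyme activity was followed over 6 hours of incubation. The dissociation half-life was derived from that recovery.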

[4] = Cmax in nude rat xenografted with human Calu6 cells harboring KRAS Q61K mutant at 75 mg/kg, po administered daily for 18 days starting from day 13 post tumor implantation and measured on day 31; format: ADME, organism-based; set-up: dose 75 mg/kg, route oral; settings: in vivo
In short: (§1)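 Nude rats carrying Calu-6 (KRAS Q61K) NSCLC xenografts were dosed p.o. once daily at 15, 35, 75 or 150 mg/kg from day 13 to day 31 after implant. Plasma was collected after the last dose and drug concentration was measured. AUC and Cmax were calculated per dose on day 31.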

Cytochrome P450 3A4 = Cytochrome P450 3A4 (Homo sapiens, UniProt P08684); assay: Time dependent inhibition of CYP3A4 in human liver microsomes assessed as inactivation rate constant at 10 uM using midazolam as substrate incubated prior to substrate addition and measured after 6 mins in presence of NADPH; format: ADME; settings: 0.1 h
Cytochrome P450 3A4, sequence (P08684 whole entry): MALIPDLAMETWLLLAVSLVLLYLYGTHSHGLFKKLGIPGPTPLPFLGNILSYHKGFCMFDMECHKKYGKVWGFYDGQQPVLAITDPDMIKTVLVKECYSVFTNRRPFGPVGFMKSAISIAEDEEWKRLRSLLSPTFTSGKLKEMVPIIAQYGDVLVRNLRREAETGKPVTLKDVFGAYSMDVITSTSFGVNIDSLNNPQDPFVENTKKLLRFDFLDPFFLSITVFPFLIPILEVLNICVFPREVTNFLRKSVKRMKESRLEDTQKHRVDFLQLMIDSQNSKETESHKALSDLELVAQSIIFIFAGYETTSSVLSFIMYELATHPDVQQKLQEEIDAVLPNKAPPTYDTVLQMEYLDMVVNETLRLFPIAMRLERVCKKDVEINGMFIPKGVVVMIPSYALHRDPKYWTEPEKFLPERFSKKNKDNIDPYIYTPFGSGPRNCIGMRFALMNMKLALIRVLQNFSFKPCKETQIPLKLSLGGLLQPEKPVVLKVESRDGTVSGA
In short: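 Human liver microsomes (0.5 mg/mL) preincubated with test compound at 10 µM and 1 mM NADPH in phosphate buffer at 37 °C for 0, 5, 15 and 30 min. Mixture then diluted 20-fold and incubated with midazolam (20 µM) at 37 °C for 6 min to measure residual CYP3A4 activity. kobs taken as the initial rate of decline of activity versus preincubation time.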

[5] = Lipophilicity, log P of the compound at pH 6.5; format: physicochemical; settings: buffer
[6] = AUC (infinity) in mouse at 4 mg/kg, po; format: ADME, organism-based; set-up: dose 4 mg/kg, route oral, time infinity; settings: in vivo
[7] = Dissociation constant, pKa of the compound; format: physicochemical
[8] = Cmax in dog at 0.4 mg/kg, po; format: ADME, organism-based, Canis lupus familiaris; set-up: dose 0.4 mg/kg, route oral; settings: in vivo
[9] = Oral bioavailability in rat at 4 mg/kg; format: ADME, organism-based; settings: in vivo
Calu-6 [10] = assay: Antitumor activity against human Calu6 cells harboring KRAS Q61K mutant xenografted in nude rat assessed as tumor regression at 150 mg/kg, po administered daily for 18 days starting from day 13 post tumor implantation and measured on day 31 relative to control; format: functional
In short: (§2)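 Nude rats bearing Calu-6 (KRAS Q61K) human NSCLC xenografts received vehicle or drug p.o. daily at 15, 35, 75 or 150 mg/kg. Dosing began 13 days after tumor implantation and ran to day 31, i.e. 18 days of treatment. Tumor volumes were read out as %T/C or % regression versus vehicle on day 31. Body weight was also tracked.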

[11] = Toxicity in human Calu6 cells harboring KRAS Q61K mutant xenografted nude rat assessed as mortality at 15 to 150 mg/kg, po administered daily for 18 days starting from day 13 post tumor implantation and measured during compound dosing; format: organism-based; settings: in vivo, 432 h
In short: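 Nude rats bearing Calu-6 (KRAS Q61K) NSCLC xenografts were dosed orally once daily with vehicle or 15, 35, 75 or 150 mg/kg. Dosing ran from day 13 post-implant to day 31. Rats were monitored for mortality and signs of toxicity over the treatment period, alongside body weight.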

[12] = biological target: T1, Serine/threonine-protein kinase B-raf (Homo sapiens, UniProt P15056); assay: Binding affinity to wild-type human partial length BRAF (S429 to E741 residues) expressed in mammalian expression system at 1 uM by Kinomescan method relative to control
T1 sequence (P15056 whole entry, the tested form may be a part): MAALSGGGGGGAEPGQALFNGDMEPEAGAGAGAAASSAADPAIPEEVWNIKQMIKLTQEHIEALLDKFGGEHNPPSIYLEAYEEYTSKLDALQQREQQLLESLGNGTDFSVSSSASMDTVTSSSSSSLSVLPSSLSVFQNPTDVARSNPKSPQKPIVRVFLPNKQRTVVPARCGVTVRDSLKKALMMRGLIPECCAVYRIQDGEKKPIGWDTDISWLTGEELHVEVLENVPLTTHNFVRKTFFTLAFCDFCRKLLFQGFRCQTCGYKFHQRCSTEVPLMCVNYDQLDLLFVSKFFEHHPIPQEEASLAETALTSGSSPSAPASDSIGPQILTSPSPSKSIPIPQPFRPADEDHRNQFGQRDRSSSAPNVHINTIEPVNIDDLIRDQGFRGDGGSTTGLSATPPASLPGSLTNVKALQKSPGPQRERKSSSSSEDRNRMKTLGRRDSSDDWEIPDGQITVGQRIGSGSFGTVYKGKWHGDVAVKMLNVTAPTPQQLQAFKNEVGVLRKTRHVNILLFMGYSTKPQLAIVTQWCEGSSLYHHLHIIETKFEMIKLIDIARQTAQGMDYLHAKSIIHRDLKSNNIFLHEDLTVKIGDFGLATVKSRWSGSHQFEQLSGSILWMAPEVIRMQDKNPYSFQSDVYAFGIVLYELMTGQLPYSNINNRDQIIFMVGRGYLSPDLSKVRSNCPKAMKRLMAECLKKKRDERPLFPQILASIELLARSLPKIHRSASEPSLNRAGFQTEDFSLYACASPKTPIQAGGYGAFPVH

[13] = biological target: T2, Discoidin domain-containing receptor 2 (Homo sapiens) (UniProt Q16832); assay: Binding affinity to wild-type human partial length DDR2 (V555 to E855 residues) expressed in mammalian expression system at 1 uM by Kinomescan method relative to control
T2 sequence (whole entry): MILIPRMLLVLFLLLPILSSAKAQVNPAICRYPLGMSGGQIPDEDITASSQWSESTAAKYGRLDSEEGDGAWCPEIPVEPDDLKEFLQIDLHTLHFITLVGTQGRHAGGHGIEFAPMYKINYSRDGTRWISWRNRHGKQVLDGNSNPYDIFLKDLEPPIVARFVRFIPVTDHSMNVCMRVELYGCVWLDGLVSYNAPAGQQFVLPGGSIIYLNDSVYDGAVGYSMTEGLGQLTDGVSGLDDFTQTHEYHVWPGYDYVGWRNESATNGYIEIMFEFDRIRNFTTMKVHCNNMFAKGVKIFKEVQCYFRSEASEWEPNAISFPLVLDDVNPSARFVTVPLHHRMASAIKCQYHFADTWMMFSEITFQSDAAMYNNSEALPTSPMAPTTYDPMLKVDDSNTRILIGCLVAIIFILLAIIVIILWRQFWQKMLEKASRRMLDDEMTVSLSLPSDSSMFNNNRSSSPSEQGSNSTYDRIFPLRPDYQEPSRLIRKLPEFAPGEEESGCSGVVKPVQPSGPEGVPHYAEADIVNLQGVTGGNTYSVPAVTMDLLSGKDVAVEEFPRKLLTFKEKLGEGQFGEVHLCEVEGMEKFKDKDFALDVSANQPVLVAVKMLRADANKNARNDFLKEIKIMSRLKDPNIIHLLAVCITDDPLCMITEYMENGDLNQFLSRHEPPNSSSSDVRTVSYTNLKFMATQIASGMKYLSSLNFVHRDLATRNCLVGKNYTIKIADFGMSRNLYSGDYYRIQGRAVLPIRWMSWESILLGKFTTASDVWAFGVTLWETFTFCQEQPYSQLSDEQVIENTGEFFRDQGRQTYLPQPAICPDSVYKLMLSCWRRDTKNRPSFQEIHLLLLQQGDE
In short: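 KINOMEscan competition binding panel of about 456 kinases, compound tested at 1 μM. Activity is given as % of control = [(test signal − positive control signal)/(negative control signal − positive control signal)] × 100.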

Calu-6 [14] = assay: Antitumor activity against human Calu6 cells harboring KRAS Q61K mutant xenografted in nude rat assessed as tumor growth at 35 mg/kg, po administered daily for 18 days starting from day 13 post tumor implantation and measured on day 31 relative to control; format: functional; in short: as §2
[15] = biological target: T3, Discoidin domain-containing receptor 2 (Homo sapiens, UniProt Q16832); assay: Binding affinity to wild-type human partial length DDR2 (V555 to E855 residues) expressed in mammalian expression system by Kinomescan method
T3 sequence (Q16832 whole entry): T2 sequence (whole entry)

[16] = biological target: T1, Serine/threonine-protein kinase B-raf; assay: Binding affinity to wild-type human partial length BRAF (S429 to E741 residues) expressed in mammalian expression system by Kinomescan method
[17] = Volume of distribution at steady state in dog at 0.2 mg/kg, iv or 0.4 mg/kg, po; format: ADME, organism-based, Canis lupus familiaris; settings: in vivo, read-out: Vdss
[18] = Clearance in dog at 0.2 mg/kg, iv or 0.4 mg/kg, po; format: ADME, organism-based, Canis lupus familiaris; settings: in vivo
[19] = AUC (0 to 24 hrs) in nude rat xenografted with human Calu6 cells harboring KRAS Q61K mutant at 150 mg/kg, po administered daily for 18 days starting from day 13 post tumor implantation and measured on day 31; format: ADME, organism-based; set-up: dose 150 mg/kg, time < 24 hr, route oral; settings: in vivo; in short: as §1

Cc1ccc(NC(=O)c2ccnc(C(F)(F)F)c2)cc1-c1cc(OCCO)nc(N2CCOCC2)c1 [NAPORAFENIB]
Cmax [1]: 1600 nM
clearance [2]: 31 mL/min/kg
T1/2 [3]: > 6.5 h
Cmax [4]: 8680 nM
K (Cytochrome P450 3A4): 0.01 min⁻¹
logD [5]: > 3
AUC(0-inf) [6]: 4.3 µM·h
pKa [7]: 3.86
Cmax [8]: 400 nM
bioavailability [9]: 38%
Activity (Calu-6 [10]): 56%
Activity [11]: Non-Toxic
Activity [12]: > 98%
Activity [13]: 84%
T/C (Calu-6 [14]): 9%
Kd [15]: 10 nM
Kd [16]: 1.3 nM
Vd [17]: 1.7 L/kg
clearance [18]: 3.5 mL/min/kg
AUC at 24 h [19]: 217 µM·h
